Here are results for 2 compounds from ChEMBL document CHEMBL5143736, “Discovery and Optimization of a Synthetic Class of Nectin-4-Targeted CD137 Agonists for Immuno-oncology” (J Med Chem, 2022).

By Kd is commonly meant a measure of binding affinity in units of concentration. As usually defined, the clearance is a measure of how efficiently the substance is removed, as volume per time. For orientation: half-life means the time needed for the level to fall by half in the phase considered.

Data set [1] has as its target T1, Tumor necrosis factor receptor superfamily member 9 (Homo sapiens, UniProt Q07011). Briefly: Agonist activity at recombinant human CD137 expressed in Jurkat T cells co-expressing response element driven luciferase reporter gene co-cultured with Nectin-4 expressing mouse MC38 cells assessed as luminescence measured after 6 hrs by luciferase reporter gene based co-culture assay. As to conditions: filed as agonist, DDE = dose-dependent effect. Format: cell-based. The method, boiled down:
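Jurkat cells carrying human CD137 and a CD137 response-element luciferase reporter, cocultured for 6 h at 37 °C, 5% CO2 with 10,000 MC38 cells engineered to express mouse Nectin-4 (parental MC38 as negative line). Bio-Glo luminescence read-out, as fold induction over no-test-article wells. Mean of n = 2.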

Data set [2] deals with T1, Tumor necrosis factor receptor superfamily member 9. Briefly: Agonist activity at human CD137 expressed in human HT-1376 cells measured after 6 hrs by […] microplate reader assay. Format: cell-based. Conditions: filed as agonist.
Data set [3] shares this target. As to the kind of experiment: Agonist activity at human CD137 expressed in human NCI-H292 cells measured after 6 hrs by […] microplate reader assay. Format: cell-based. As to conditions: filed as agonist.
Data set [4] deals with PBMC. Briefly: […] activity in human PBMC stimulated with anti-CD3-mediated CD137 expression in cocultured with […] cell line assessed as increase in secretion of IFN gamma incubated for 48 hrs by Luminex assay. It counts as functional, cell-based. As to conditions: DDE = dose-dependent effect. In a few lines: (§1)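 Healthy-donor PBMCs were thawed into R10 medium and cocultured with HT1376 cells at 10:1 effector:target (1×10^5 PBMC:1×10^4 tumor cells per well). Soluble anti-CD3 OKT3 (100 ng/mL) was added on day 0, then compound, 37 °C, 5% CO2. Supernatant IFNγ and IL-2 taken at 24 and 48 h, measured by Luminex. Four-parameter fit, n = 3, repeated in multiple donors.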

For data set [5], the system named is PBMC. Briefly: […] activity in human PBMC stimulated with anti-CD3-mediated CD137 expression in cocultured with […] cell line assessed as increase in secretion of IL2 incubated for 48 hrs by Luminex assay. Format: functional, cell-based. Conditions: DDE = dose-dependent effect. In a few lines: as §1
Data set [6] deals with T1, Tumor necrosis factor receptor superfamily member 9. As to the kind of experiment: Binding affinity to human recombinant CD137 by surface plasmon resonance analysis. In a few lines: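 Biacore T200 SPR, human CD137, 25 °C. Peptide series in PBS/0.05% Tween 20 with 0.5% DMSO: top 500 nM (threefold) or 10 μM (twofold), 6 further dilutions. Flow 90 μL/min, 60 s association, 100–600 s dissociation, glycine pH 2 regeneration. DMSO-corrected and double-referenced; kinetic fit gives ka, kd, KD.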
For orientation: SPR reads the build-up and loss of mass on a sensor chip optically.

For data set [7], the target named is T2, Nectin-4 (Homo sapiens, UniProt Q96NY8).
T2 sequence (Q96NY8 whole entry): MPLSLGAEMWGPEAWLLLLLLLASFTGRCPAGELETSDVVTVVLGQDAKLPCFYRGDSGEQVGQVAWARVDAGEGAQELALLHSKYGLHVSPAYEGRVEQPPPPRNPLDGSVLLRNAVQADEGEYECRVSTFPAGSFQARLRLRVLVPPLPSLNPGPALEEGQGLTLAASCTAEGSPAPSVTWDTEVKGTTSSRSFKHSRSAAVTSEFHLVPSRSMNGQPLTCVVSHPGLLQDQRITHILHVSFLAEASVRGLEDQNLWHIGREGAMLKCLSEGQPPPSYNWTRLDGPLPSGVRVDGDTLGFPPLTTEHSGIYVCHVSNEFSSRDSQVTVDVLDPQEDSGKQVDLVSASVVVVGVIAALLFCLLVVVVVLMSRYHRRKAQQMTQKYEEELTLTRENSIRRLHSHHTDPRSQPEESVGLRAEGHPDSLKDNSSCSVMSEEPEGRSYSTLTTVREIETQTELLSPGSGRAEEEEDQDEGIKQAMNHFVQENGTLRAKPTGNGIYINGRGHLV
Briefly: Binding affinity to human Nectin-4 assessed as dissociation constant using 1:1 Nectin-4/CD137 by surface plasmon resonance analysis. The method, boiled down: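 SPR kinetics against human Nectin-4 (residues 32–349, baculovirus/Sf21-expressed, FLAG-tagged), 25 °C. Top 100 nM with 6 further twofold dilutions, 50 μL/min, 60 s association, 400–1200 s dissociation, DMSO-corrected. At least four concentrations used to obtain kon, koff and KD.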

The nature of data set [8]: Thermodynamic solubility of the compound in phosphate buffer at pH 7.4. It counts as physicochemical. Conditions: read-out: Therm_solubility. The method, boiled down:
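Thermodynamic solubility measured in 50 mM phosphate buffer, pH 7.4.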

Data set [9] can be described thus: Plasma clearance in Cynomolgus monkey at 1 mg/kg, iv administered for 30 min by LC-MS/MS analysis. Format: ADME, organism-based, Macaca fascicularis. In a few lines: (§2)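 Male naïve cynomolgus monkeys received 1 mg/kg as a 30 min IV infusion in 25 mM histidine HCl, 10% sucrose, pH 7 (n = 2 animals/compound). Serial K2-EDTA plasma was protein-precipitated with internal standard and analysed by LC–MS/MS (Orbitrap, positive ion). Noncompartmental analysis gave clearance, Vdss and terminal half-life.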

The nature of data set [10]: Volume of distribution at steady state in Cynomolgus monkey at 1 mg/kg, iv administered for 30 min by LC-MS/MS analysis. Conditions: plasma, read-out: Vdss. It counts as ADME, organism-based, Macaca fascicularis. The method, boiled down:
as §2

The nature of data set [11]: Half life in Cynomolgus monkey at 1 mg/kg, iv administered for 30 min by LC-MS/MS analysis. Conditions: plasma. It counts as ADME, organism-based, Macaca fascicularis. In a few lines: as §2
The target in data set [12] is T1, Tumor necrosis factor receptor superfamily member 9. As to the kind of experiment: Agonist activity at human CD137 expressed in Jurkat T cells co-expressing response element driven luciferase reporter gene assessed as fold change in EC50 at 1:1 Nectin-4/CD137 ratio measured after 6 hrs by HT1376/CD137 reporter co-culture assay. As to conditions: filed as agonist. It counts as cell-based. A general note: Reporter assays use an easily measured gene product as a stand-in for the process of interest.

For data set [13] the target is unchanged. Briefly: Agonist activity at human CD137 expressed in Jurkat T cells co-expressing response element driven luciferase reporter gene assessed as fold change in Emax at 1:1 Nectin-4/CD137 ratio measured after 6 hrs by HT1376/CD137 reporter co-culture assay. Format: cell-based. As to conditions: filed as agonist.
Data set [14] is described as follows: Half life in Sprague-Dawley rat at 2 mg/kg, iv by LC/MS/MS analysis. As to conditions: in vivo.
Data set [15] deals with CT26. As to the kind of experiment: Antitumor activity against mouse CT26 cells expressed in CD137 transfected in BALB/c mouse at 1mg/kg, qd.
Data set [16] relates to CT26. Briefly: Antitumor activity against mouse CT26 cells expressed in CD137 transfected in BALB/c mouse at 5 mg/kg, ip.
For data set [17], the target named is T1, Tumor necrosis factor receptor superfamily member 9. Briefly: Induction of recombinant human CD137 assessed as increase in fold change in EC50 incubated for 6 hrs by luminescence based microplate reader assay. Conditions: filed as agonist.
Data set [18] has the same target. As to the kind of experiment: Induction of recombinant human CD137 assessed as increase in fold change in Emax incubated for 6 hrs by luminescence based microplate reader assay. Conditions: filed as agonist.

≈ marks a conversion by molar mass, not a printed value. Calls of active or inactive are those of the source.

T1 sequence (Q07011 whole entry): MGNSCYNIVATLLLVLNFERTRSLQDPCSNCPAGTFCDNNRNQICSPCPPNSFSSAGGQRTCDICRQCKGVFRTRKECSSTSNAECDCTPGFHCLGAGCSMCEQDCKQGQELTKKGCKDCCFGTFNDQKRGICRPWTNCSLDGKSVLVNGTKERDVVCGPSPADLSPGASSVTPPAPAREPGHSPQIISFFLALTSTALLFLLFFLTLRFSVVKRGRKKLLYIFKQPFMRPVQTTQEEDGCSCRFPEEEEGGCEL

With `CCCC[C@@H]1NC(=O)[C@H](Cc2ccc(O)cc2)NC(=O)[C@@H]2CCCN2C(=O)[C@H](CC(=O)O)NC(=O)[C@H](C)NC(=O)[C@H](Cc2ccccc2)NC(=O)[C@@H]2CSCCC(=O)N3CN(CN(C3)C(=O)CCSC[C@@H](C(=O)N[C@@H](CNC(=O)CCOCCOCCOCCOCCOCCOCCOCCOCCOCCOCCOCCOCCn3cc(CCC(=O)NCCC(=O)N(C)CC(=O)N(C)CC(=O)N(C)CC(=O)N(C)CC(=O)N(C)CC(=O)N(C)CC(=O)N(C)CC(=O)N(C)CC(=O)N(C)CC(=O)N(C)CC(=O)N[C@H]4CSCCC(=O)N5CN6CN(C5)C(=O)CCSC[C@H](NC(=O)[C@@H](CC(=O)O)NC(=O)[C@H](Cc5cccc7ccccc57)NC(=O)[C@@H]5CCCN5C4=O)C(=O)N[C@@H](CCSC)C(=O)N[C@@H](CCCCNC(=N)N)C(=O)N[C@@H](CC(=O)O)C(=O)N[C@@H](Cc4c[nH]c5ccccc45)C(=O)N[C@@H](CO)C(=O)N[C@@H]([C@@H](C)O)C(=O)N4CCC[C@H]4C(=O)N4C[C@H](O)C[C@H]4C(=O)N[C@@H](Cc4c[nH]c5ccccc45)C(=O)N[C@H](C(N)=O)CSCCC6=O)nn3)C(N)=O)NC1=O)C(=O)CCSC[C@H](NC(=O)[C@H](C)NC(C)=O)C(=O)NC([C@@H](C)CC)C(=O)N[C@@H](CCC(=O)O)C(=O)N[C@@H](CCC(=O)O)C(=O)NCC(=O)N[C@@H](CCC(N)=O)C(=O)N[C@@H](Cc1ccc(O)cc1)C(=O)N2` (stereo not given in full), the Activity entry in data set [1], in [4] and in data set [5] was “Dde” each time. The outcome in data set [2] and in data set [3] was Active. The values for the Kd in data set [6] and in data set [7] were 108 nM and 2.8 nM, respectively.
Consider `CCCC[C@@H]1NC(=O)[C@H](Cc2ccc(O)cc2)NC(=O)[C@@H]2CCCN2C(=O)[C@H](CC(=O)O)NC(=O)[C@H](C)NC(=O)[C@H](Cc2ccccc2)NC(=O)[C@@H]2CSCCC(=O)N3CN(CN(C3)C(=O)CCSC[C@@H](C(=O)N[C@@H](C)C(N)=O)NC1=O)C(=O)CCSC[C@H](NC(C)=O)C(=O)N[C@@H](CC(C)(C)C)C(=O)N1CCC[C@H]1C(=O)N[C@@H](CCC(=O)O)C(=O)N[C@H](CCCCNC(=O)CCc1cn(CCOCCOCCOCCOCCOCCC(=O)N[C@H]3CSCCC(=O)N4CN5CN(C4)C(=O)CCSC[C@H](NC(=O)[C@@H](CC(=O)O)NC(=O)[C@H](Cc4cccc6ccccc46)NC(=O)[C@@H]4CCCN4C3=O)C(=O)N[C@@H](CCSC)C(=O)N[C@@H](CCCCNC(=N)N)C(=O)N[C@@H](CC(=O)O)C(=O)N[C@@H](Cc3c[nH]c4ccccc34)C(=O)N[C@@H](CO)C(=O)N[C@@H]([C@@H](C)O)C(=O)N3CCC[C@H]3C(=O)N3C[C@H](O)C[C@H]3C(=O)N[C@@H](Cc3c[nH]c4ccccc34)C(=O)N[C@H](C(N)=O)CSCCC5=O)nn1)C(=O)N1CCC[C@H]1C(=O)N[C@@H](Cc1ccc(O)cc1)C(=O)N2`, for which the Activity result in [4] and in [5] was “Dde” throughout. Besides, the solubility thermodynamic in data set [8] was 29 mg/mL (≈ 6.16 mM). In data set [9], this compound gave a clearance of 30 mL/min/kg. Also, in data set [10], the Vd was found to be 0.6 L/kg. For the same compound, the half-life in data set [11] was 30 min; in [14] it was 55.8 min. In addition, the fold change (FC) in data set [12] worked out at 8.3; in data set [13] it was 2; in data set [17] it was 8.3; in data set [18] it was 2. In addition, the result in [15] and in data set [16] was Active.
